Measurements from ChEMBL document CHEMBL1135435, “Synthesis and pharmacological evaluation of 5-(4-biphenyl)-3-methyl-4-phenyl-1,2,4-triazole derivatives as a novel class of selective antagonists for the human vasopressin V(1A) receptor” (J Med Chem, 2002).

Experiments:
[1] = target: Vasopressin V2 receptor (Rattus norvegicus) (UniProt Q00788); assay: Selectivity ratio (Ki) of affinity at rat Vasopressin V2 receptor to that of rat Vasopressin V1a receptor
How it was run: (§1)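 [3H]AVP binding on plasma membranes prepared from rat liver (V1A) or rat kidney (V2). Ki from four to six independent experiments in duplicate, mean ± SEM; selectivity expressed as V2/V1A Ki ratio.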

Vasopressin V2 receptor [2] = target: Vasopressin V2 receptor (Homo sapiens, UniProt P30518); assay: Binding affinity at cloned human Vasopressin V2 receptor stably expressed in CHO cells, using [3H]AVP as radioligand; type: cell-based
Sequence of Vasopressin V2 receptor (Homo sapiens, UniProt P30518) (P30518 whole entry): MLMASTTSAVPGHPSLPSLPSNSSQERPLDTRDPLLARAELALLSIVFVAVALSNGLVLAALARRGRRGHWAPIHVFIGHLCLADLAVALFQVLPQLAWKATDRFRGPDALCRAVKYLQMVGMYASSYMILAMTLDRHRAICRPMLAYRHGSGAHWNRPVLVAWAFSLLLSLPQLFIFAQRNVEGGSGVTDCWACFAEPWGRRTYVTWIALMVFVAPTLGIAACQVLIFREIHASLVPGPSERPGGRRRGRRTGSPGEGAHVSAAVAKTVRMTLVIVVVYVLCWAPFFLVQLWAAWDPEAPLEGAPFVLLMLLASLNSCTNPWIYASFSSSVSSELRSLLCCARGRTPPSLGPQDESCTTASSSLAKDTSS
How it was run: (§2)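 Membranes from CHO cells stably expressing cloned human receptor; [3H]AVP (0.5-1.0 nM) with graded test concentrations in 50 mM Tris-HCl pH 7.4, 10 mM MgCl2, 0.1% BSA, 60 min at 25 °C. Stopped with ice-cold Tris buffer, rapid GF/B filtration, scintillation counting. Nonspecific binding with 1 μM unlabeled AVP. Ki = IC50/(1+[L]/Kd); Kd from Scatchard: 0.39 nM (V1A), 1.21 nM (V2).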

Vasopressin V1a receptor [3] = target: Vasopressin V1a receptor (Homo sapiens, UniProt P37288); assay: Binding affinity at cloned human Vasopressin V1a receptor stably expressed in CHO cells, using [3H]AVP as radioligand; type: cell-based
Sequence of Vasopressin V1a receptor (Homo sapiens, UniProt P37288) (P37288 whole entry): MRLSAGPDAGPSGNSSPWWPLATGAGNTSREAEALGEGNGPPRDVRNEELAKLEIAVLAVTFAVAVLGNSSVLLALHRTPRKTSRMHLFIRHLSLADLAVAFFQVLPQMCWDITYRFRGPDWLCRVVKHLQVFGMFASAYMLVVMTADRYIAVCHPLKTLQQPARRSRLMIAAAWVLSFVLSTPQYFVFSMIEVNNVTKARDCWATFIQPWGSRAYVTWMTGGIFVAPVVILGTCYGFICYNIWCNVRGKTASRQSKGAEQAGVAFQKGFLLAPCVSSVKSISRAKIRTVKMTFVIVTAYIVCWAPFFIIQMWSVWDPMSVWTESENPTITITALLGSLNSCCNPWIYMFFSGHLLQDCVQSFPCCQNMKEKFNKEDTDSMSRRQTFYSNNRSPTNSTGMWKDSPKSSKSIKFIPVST
How it was run: as §2, with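 “AVP.” for “AVP. Ki = IC50/(1+[L]/Kd); Kd from Scatchard: 0.39 nM (V1A), 1.21 nM (V2).”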

Vasopressin V2 receptor [4] = target: Vasopressin V2 receptor (Rattus norvegicus, UniProt Q00788); assay: Binding affinity at Vasopressin V2 receptor, performed using [3H]AVP on rat kidney; how it was run: as §1
Sequence of Vasopressin V2 receptor (Rattus norvegicus, UniProt Q00788) (Q00788 whole entry): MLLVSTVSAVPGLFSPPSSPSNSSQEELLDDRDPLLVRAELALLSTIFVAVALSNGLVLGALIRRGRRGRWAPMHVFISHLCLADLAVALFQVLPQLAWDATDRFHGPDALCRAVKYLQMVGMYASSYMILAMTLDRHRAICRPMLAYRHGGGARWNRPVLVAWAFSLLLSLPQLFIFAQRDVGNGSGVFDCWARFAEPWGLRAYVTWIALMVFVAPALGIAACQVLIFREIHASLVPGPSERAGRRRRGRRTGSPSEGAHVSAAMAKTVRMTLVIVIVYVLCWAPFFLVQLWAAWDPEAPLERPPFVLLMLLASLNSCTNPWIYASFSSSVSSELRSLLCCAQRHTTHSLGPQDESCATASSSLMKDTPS

[5] = Selectivity ratio of affinity at human Vasopressin V2 receptor to that of human Vasopressin V1a receptor.
How it was run: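 Ratio of hV2 Ki to hV1A Ki, each from [3H]AVP displacement on membranes of CHO cells stably expressing the cloned human receptor (60 min, 25 °C, filtration read-out; Ki via Cheng–Prusoff using Scatchard Kd).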

Vasopressin V1a receptor [6] = target: Vasopressin V1a receptor (Rattus norvegicus, UniProt P30560); assay: Binding affinity at Vasopressin V1a receptor, performed using [3H]AVP on rat liver; how it was run: as §1
Sequence of Vasopressin V1a receptor (Rattus norvegicus, UniProt P30560) (P30560 whole entry): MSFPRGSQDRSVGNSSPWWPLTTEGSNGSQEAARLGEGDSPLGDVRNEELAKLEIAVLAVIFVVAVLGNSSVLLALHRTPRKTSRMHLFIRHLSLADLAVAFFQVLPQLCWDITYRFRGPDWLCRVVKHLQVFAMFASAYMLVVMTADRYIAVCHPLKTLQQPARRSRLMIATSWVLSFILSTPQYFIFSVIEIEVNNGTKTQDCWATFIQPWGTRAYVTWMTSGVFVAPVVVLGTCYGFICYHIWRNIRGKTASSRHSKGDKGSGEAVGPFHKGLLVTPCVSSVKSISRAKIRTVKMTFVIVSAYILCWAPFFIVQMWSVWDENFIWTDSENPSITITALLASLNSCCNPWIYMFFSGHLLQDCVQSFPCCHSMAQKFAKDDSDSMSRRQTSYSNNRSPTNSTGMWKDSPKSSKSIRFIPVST

Sequence of Vasopressin V2 receptor (Rattus norvegicus) (Q00788 whole entry): as the sequence (Q00788 whole entry) above

CC(=O)NCCCOc1ccc(C(=O)N2CCC(N3C(=O)CCc4ccccc43)CC2)cc1
Ratio [1]: > 430
Ki (Vasopressin V2 receptor [2]): > 10000 nM
Ki (Vasopressin V1a receptor [3]): > 10000 nM
Ki (Vasopressin V2 receptor [4]): > 10000 nM

Cc1nnc(-c2ccc(-c3ccccc3)cc2)n1-c1ccccc1OCCCCCCN1CCCCC1
Ratio [5]: 500
Ki (Vasopressin V2 receptor [2]): 6930 nM
Ki (Vasopressin V1a receptor [3]): 13.9 nM

Cc1nnc(-c2ccc(-c3ccccc3)cc2)n1-c1ccccc1OCc1ccc(C(=O)N2CCN(C)CC2)cc1
Ki (Vasopressin V1a receptor [6]): 62.7 nM
Ratio [1]: 5.8
Ratio [5]: 190
Ki (Vasopressin V2 receptor [2]): 585 nM
Ki (Vasopressin V1a receptor [3]): 3.03 nM
Ki (Vasopressin V2 receptor [4]): 364 nM

Cc1nnc(-c2ccc(-c3ccccc3)cc2)n1-c1ccccc1OCCCCCCCN1CCN(C)CC1
Ratio [5]: 550
Ki (Vasopressin V2 receptor [2]): 2470 nM
Ki (Vasopressin V1a receptor [3]): 4.5 nM

Cc1nnc(-c2ccc(-c3ccccc3)cc2)n1-c1ccccc1OCCCCCCCCN1CCN(C)CC1
Ratio [5]: 670
Ki (Vasopressin V2 receptor [2]): 8890 nM
Ki (Vasopressin V1a receptor [3]): 13.2 nM

COc1ccccc1-n1c(C)nnc1-c1ccc(-c2ccccc2)cc1
Ratio [5]: 21
Ki (Vasopressin V2 receptor [2]): 2460 nM
Ki (Vasopressin V1a receptor [3]): 120 nM

Cc1nnc(-c2ccc(-c3ccccc3)cc2)n1-c1ccc(OCCCCCCN2CCN(C)CC2)cc1
Ki (Vasopressin V1a receptor [3]): > 10000 nM

Cc1nnc(-c2ccc(-c3ccccc3)cc2)n1-c1ccccc1OCCCCCCCCCCN1CCN(C)CC1
Ratio [5]: 360
Ki (Vasopressin V2 receptor [2]): 14300 nM
Ki (Vasopressin V1a receptor [3]): 39.4 nM

Cc1nnc(-c2ccc(-c3ccccc3)cc2)n1-c1ccccc1OCCCCCCN1CCN(C)CC1
Ki (Vasopressin V1a receptor [6]): 17.3 nM
Ratio [1]: 72
Ratio [5]: 1700
Ki (Vasopressin V2 receptor [2]): 1780 nM
Ki (Vasopressin V1a receptor [3]): 1.04 nM
Ki (Vasopressin V2 receptor [4]): 1240 nM

Cc1nnc(-c2ccc(-c3ccccc3)cc2)n1-c1ccccc1OCCCCC1CCNCC1
Ratio [5]: 2100
Ki (Vasopressin V2 receptor [2]): 4430 nM
Ki (Vasopressin V1a receptor [3]): 2.12 nM

Cc1nnc(-c2ccc(-c3ccccc3)cc2)n1-c1ccccc1OCCCN1CCN(C)CC1
Ratio [5]: 270
Ki (Vasopressin V2 receptor [2]): 10200 nM
Ki (Vasopressin V1a receptor [3]): 38.3 nM

Cc1nnc(-c2ccc(-c3ccccc3)cc2)n1-c1ccccc1OCCC1CCNCC1
Ratio [5]: 150
Ki (Vasopressin V2 receptor [2]): 8170 nM
Ki (Vasopressin V1a receptor [3]): 55.5 nM

COc1ccc(S(=O)(=O)N2c3ccc(Cl)cc3[C@](O)(c3ccccc3Cl)[C@@H]2C(=O)N2CCC[C@H]2C(N)=O)cc1OC [RELCOVAPTAN]
Ki (Vasopressin V2 receptor [2]): 178 nM
Ki (Vasopressin V2 receptor [4]): 285 nM

Cc1nnc(-c2ccc(-c3ccccc3)cc2)n1-c1ccccc1OCCCCCN1CCN(C)CC1
Ratio [5]: 1200
Ki (Vasopressin V2 receptor [2]): 4850 nM
Ki (Vasopressin V1a receptor [3]): 4.09 nM

Cc1nnc(-c2ccc(-c3ccccc3)cc2)n1-c1ccccc1OCCCCCCN1CCC(N2CCCCC2)CC1
Ki (Vasopressin V1a receptor [6]): 9.69 nM
Ratio [1]: 100
Ratio [5]: 930
Ki (Vasopressin V2 receptor [2]): 979 nM
Ki (Vasopressin V1a receptor [3]): 1.05 nM
Ki (Vasopressin V2 receptor [4]): 1010 nM

Cc1cccc(OCCCCCCN2CCN(C)CC2)c1-n1c(C)nnc1-c1ccc(-c2ccccc2)cc1
Ki (Vasopressin V1a receptor [6]): 102 nM
Ratio [1]: 110
Ratio [5]: 9900
Ki (Vasopressin V2 receptor [2]): 14400 nM
Ki (Vasopressin V1a receptor [3]): 1.46 nM
Ki (Vasopressin V2 receptor [4]): 11700 nM

Cc1nnc(-c2ccc(-c3ccccc3)cc2)n1-c1ccccc1OCCCCCC(=O)N1CCN(C)CC1
Ratio [5]: 730
Ki (Vasopressin V2 receptor [2]): 6650 nM
Ki (Vasopressin V1a receptor [3]): 9.16 nM

Cc1nnc(-c2ccc(-c3ccccc3)cc2)n1-c1ccccc1OCCCC1CCNCC1
Ratio [5]: 940
Ki (Vasopressin V2 receptor [2]): 7370 nM
Ki (Vasopressin V1a receptor [3]): 7.84 nM

Cc1cccc(OCc2ccc(C(=O)N3CCN(C)CC3)cc2)c1-n1c(C)nnc1-c1ccc(-c2ccccc2)cc1
Ratio [5]: 1100
Ki (Vasopressin V2 receptor [2]): 8520 nM
Ki (Vasopressin V1a receptor [3]): 8.09 nM

Cc1nnc(-c2ccc(-c3ccccc3)cc2)n1-c1cccc(OCCCCCCN2CCN(C)CC2)c1
Ki (Vasopressin V1a receptor [3]): 214 nM

Cc1cccc(OCc2ccc(C(=O)N3CCC(N4CCCCC4)CC3)cc2)c1-n1c(C)nnc1-c1ccc(-c2ccccc2)cc1
Ki (Vasopressin V1a receptor [6]): 32.4 nM
Ratio [1]: 57
Ratio [5]: 1900
Ki (Vasopressin V2 receptor [2]): 1920 nM
Ki (Vasopressin V1a receptor [3]): 1.01 nM
Ki (Vasopressin V2 receptor [4]): 1840 nM

CN(C)C1CCN(C(=O)/C=C2/c3ccccc3N(C(=O)c3ccc(NC(=O)c4ccccc4-c4ccccc4)cc3)CCC2(F)F)CC1
Ki (Vasopressin V1a receptor [6]): 0.16 nM
Ratio [1]: 4.8
Ratio [5]: 1.9
Ki (Vasopressin V2 receptor [2]): 1.19 nM
Ki (Vasopressin V1a receptor [3]): 0.62 nM
Ki (Vasopressin V2 receptor [4]): 0.77 nM

Cc1nnc(-c2ccc(-c3ccccc3)cc2)n1-c1ccccc1OCCCCCCn1ccnc1
Ratio [5]: 1200
Ki (Vasopressin V2 receptor [2]): 11100 nM
Ki (Vasopressin V1a receptor [3]): 9.06 nM

Cc1nnc(-c2ccc(-c3ccccc3)cc2)n1-c1ccccc1OCCCCN1CCN(C)CC1
Ratio [5]: 360
Ki (Vasopressin V2 receptor [2]): 10200 nM
Ki (Vasopressin V1a receptor [3]): 29.1 nM
